These results are taken from ChEMBL document CHEMBL4020840, “Synthesis and Biological Evaluation of Selenium-Containing 4-Anilinoquinazoline Derivatives as Novel Antimitotic Agents” (J Med Chem, 2018).

Experiment [1] deals with A549. The experiment in a line: Antitumor activity against human A549 cells xenografted in Balb/c mouse assessed as tumor growth inhibition at 2.5 mg/kg, ip treated once in 2 days for 10 days relative to control. The class given is functional. Particulars: read-out: TGI. The method, boiled down:
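Male BALB/c nude mice, 5 weeks old, 18−20 g. Right flank injected sc with 0.1 mL of 1 × 10⁷ cells/mL log-phase A549 in FBS-free DMEM. At ~100 mm³, randomised into groups of 5 and dosed ip every 2 days; vehicle controls got equal volume. Tumour volume (0.5 × length × width²) and body weight recorded every 2 days.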

A short description of experiment [2]: Selectivity index, ratio of IC50 for HLF to IC50 for human A549 cells. The method, boiled down:
(§1)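 MTT assay in normal cells and A549: seeding at 5 × 10³ cells/well for 24 h, 48 h compound exposure, then 5 mg/mL MTT for 4 h, DMSO solubilisation and absorbance at 570 nm. IC50 values came from dose–response curves of at least three independent experiments. Selectivity ratio = IC50 in normal cells / IC50 in A549.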

In experiment [3] the test system is A549. The experiment in a line: Induction of apoptosis in human A549 cells assessed as live cells at 4 nM after 48 hrs by Annexin V-FITC/propidium iodide staining based flow cytometry (reference value: 98.49%). It is filed as functional. (In flow cytometry, cells or beads pass a laser one at a time.)
Experiment [4] concerns HepG2. The experiment in a line: Growth inhibition of human HepG2 cells after 48 hrs by MTT assay. The class given is functional, cell-based. Particulars: HepG2, 48 h. A digest of the protocol:
(§2)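 MTT assay: log-phase cells plated at 5 × 10³/well for 24 h, then exposed to a range of test concentrations for 48 h. MTT (5 mg/mL) added for 4 h, formazan dissolved in DMSO, absorbance read at 570 nm. IC50 is the concentration giving 50% growth inhibition, from dose-response curves; at least three independent experiments, mean ± SE.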

In experiment [5] the test system is A549. As to the kind of experiment: Growth inhibition of human A549 cells after 48 hrs by MTT assay. The class given is functional, cell-based. The settings on record: A549, 48 h. For orientation: Tetrazolium dyes change colour on reduction, which living cells bring about.
Experiment [6] concerns A549. The experiment in a line: Induction of apoptosis in human A549 cells assessed as early apoptotic cells at 4 nM after 24 hrs by Annexin V-FITC/propidium iodide staining based flow cytometry (reference value: 0.98%). The class given is functional.
Experiment [7] relates to A549. As to the kind of experiment: Induction of apoptosis in human A549 cells assessed as necrotic cells at 4 nM after 48 hrs by Annexin V-FITC/propidium iodide staining based flow cytometry relative to control. The class given is functional.
The subject of experiment [8] is HCT-116. The experiment in a line: Growth inhibition of human HCT116 cells after 48 hrs by MTT assay. The class given is functional, cell-based. Particulars: HCT-116, 48 h. The method, boiled down: as §2
Experiment [9] deals with A549. The experiment in a line: Induction of apoptosis in human A549 cells assessed as necrotic cells at 2 nM after 24 hrs by Annexin V-FITC/propidium iodide staining based flow cytometry (reference value: 0.10%). It is filed as functional.
Experiment [10] relates to A549. The experiment in a line: Cell cycle arrest in human A549 cells assessed as accumulation at G2/M phase at 4 nM after 12 hrs by propidium iodide staining based flow cytometry (reference value: 10.13%). It is filed as functional. The method, boiled down:
(§3)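 A549 seeded in six-well plates at 3 × 10⁵ cells/well and treated for 12 or 24 h; vehicle 0.01% DMSO. Cells fixed overnight in ice-cold 70% ethanol, treated with RNase A at 37 °C for 30 min, then stained with PI at 4 °C for 30 min. About 10 000 events acquired by flow cytometry at 488 nm; three experiments.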

Experiment [11] relates to A549. The experiment in a line: Induction of apoptosis in human A549 cells assessed as live cells at 2 nM after 24 hrs by Annexin V-FITC/propidium iodide staining based flow cytometry (reference value: 98.84%). The class given is functional.
Experiment [12] deals with A549. The experiment in a line: Induction of apoptosis in human A549 cells assessed as live cells at 2 nM after 48 hrs by Annexin V-FITC/propidium iodide staining based flow cytometry (reference value: 98.49%). It is filed as functional.
Experiment [13] concerns HeLa. The experiment in a line: Antiproliferative activity against human HeLa cells after 48 hrs by MTT assay. The class given is functional, cell-based. The method, boiled down: as §2
In experiment [14] the test system is LoVo. As to the kind of experiment: Growth inhibition of human LoVo cells after 48 hrs by MTT assay. The class given is functional, cell-based. The method, boiled down: as §2
Experiment [15] deals with MCF7. As to the kind of experiment: Antiproliferative activity against human MCF7 cells after 48 hrs by MTT assay. It is filed as functional, cell-based. The settings on record: MCF7, 48 h. The method, boiled down: as §2
Experiment [16] relates to A549. The experiment in a line: Cell cycle arrest in human A549 cells assessed as accumulation at G2/M phase at 4 nM after 24 hrs by propidium iodide staining based flow cytometry (reference value: 10.13%). It is filed as functional. A digest of the protocol: as §3
Experiment [17] concerns A549. The experiment in a line: Induction of apoptosis in human A549 cells assessed as late apoptotic cells at 4 nM after 48 hrs by Annexin V-FITC/propidium iodide staining based flow cytometry (reference value: 0.03%). It is filed as functional.
Experiment [18] has as its system A549. As to the kind of experiment: Induction of apoptosis in human A549 cells assessed as early apoptotic cells at 2 nM after 24 hrs by Annexin V-FITC/propidium iodide staining based flow cytometry (reference value: 0.98%). It is filed as functional.
The subject of experiment [19] is A549. As to the kind of experiment: Induction of apoptosis in human A549 cells assessed as late apoptotic cells at 4 nM after 24 hrs by Annexin V-FITC/propidium iodide staining based flow cytometry (reference value: 0.08%). It is filed as functional.
The nature of experiment [20]: Growth inhibition of human HepG2/DOX cells after 48 hrs by MTT assay. It is filed as functional, cell-based. A digest of the protocol:
as §2

For experiment [21], the system named is BJ. As to the kind of experiment: Antiproliferative activity against human BJ cells after 48 hrs by MTT assay. It is filed as cell-based. The method, boiled down:
as §2

Experiment [22] relates to L02. As to the kind of experiment: Antiproliferative activity against human LO2 cells after 48 hrs by MTT assay. The settings on record: L02, 48 h. It is filed as cell-based. The method, boiled down: as §2
Experiment [23] can be described thus: Selectivity index, ratio of IC50 for human BJ cells to IC50 for human A549 cells. It is filed as functional. A digest of the protocol: as §1
The nature of experiment [24]: Inhibition of porcine brain tubulin polymerization measured every 60 secs for 90 mins by DAPI staining based fluorescence assay. More on the design: species or system Sus scrofa. The method, boiled down:
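Purified tubulin was tested in a kit assay. Final buffer: 80 mM PIPES sesquisodium (pH 6.9), 2.0 mM MgCl₂, 0.5 mM EGTA, 1 mM GTP, 10.2% glycerol. Compound (0.1–10 μM) was prewarmed at 37 °C for 1 min before tubulin was added. DAPI reporter fluorescence (ex 340 / em 410 nm) was read every 60 s for 90 min. Area under the curve gave percent inhibition versus control and the IC50.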

For experiment [25], the system named is A549. The experiment in a line: Induction of apoptosis in human A549 cells assessed as early apoptotic cells at 2 nM after 48 hrs by Annexin V-FITC/propidium iodide staining based flow cytometry (reference value: 1.48%). The class given is functional.
For experiment [26], the system named is A549. The experiment in a line: Induction of apoptosis in human A549 cells assessed as live cells at 4 nM after 24 hrs by Annexin V-FITC/propidium iodide staining based flow cytometry (reference value: 98.84%). It is filed as functional.
Experiment [27] relates to A549. As to the kind of experiment: Induction of apoptosis in human A549 cells assessed as early apoptotic cells at 4 nM after 48 hrs by Annexin V-FITC/propidium iodide staining based flow cytometry (reference value: 1.48%). The class given is functional.
A short description of experiment [28]: Antiproliferative activity against HLF after 48 hrs by MTT assay. Particulars: Homo sapiens. The class given is cell-based. A digest of the protocol: as §2
For experiment [29], the system named is A549. The experiment in a line: Induction of apoptosis in human A549 cells assessed as necrotic cells at 4 nM after 24 hrs by Annexin V-FITC/propidium iodide staining based flow cytometry (reference value: 0.10%). The class given is functional.
Experiment [30] relates to A549. As to the kind of experiment: Induction of apoptosis in human A549 cells assessed as late apoptotic cells at 2 nM after 24 hrs by Annexin V-FITC/propidium iodide staining based flow cytometry (reference value: 0.08%). The class given is functional.
Experiment [31] has as its system A549. The experiment in a line: Induction of apoptosis in human A549 cells assessed as late apoptotic cells at 2 nM after 48 hrs by Annexin V-FITC/propidium iodide staining based flow cytometry (reference value: 0.03%). It is filed as functional.
Experiment [32] deals with RKO. The experiment in a line: Growth inhibition of human RKO cells after 48 hrs by MTT assay. The class given is functional, cell-based. A digest of the protocol: as §2
The test system of experiment [33] is MDA-MB-231. As to the kind of experiment: Growth inhibition of human MDA-MB-231 cells after 48 hrs by MTT assay. The class given is functional, cell-based. The settings on record: MDA-MB-231, 48 h. The method, boiled down: as §2
The subject of experiment [34] is MGC-803. As to the kind of experiment: Antiproliferative activity against human MGC803 cells after 48 hrs by MTT assay. It is filed as functional, cell-based. The settings on record: MGC-803, 48 h. A digest of the protocol:
as §2

Experiment [35] can be described thus: Resistance factor, ratio of IC50 for human A549/CDDP cells to IC50 for human A549 cells. The class given is functional. The method, boiled down:
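MTT assay: log-phase cells were seeded at 5 × 10³/well for 24 h, then exposed to a concentration series for 48 h. MTT (5 mg/mL) was added for 4 h, formazan was dissolved in DMSO, and A570 was read. IC50 values came from dose–response curves of at least three independent experiments. Resistance factor = IC50 in the resistant line / IC50 in the parental sensitive line.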

For experiment [36], the system named is A549/CDDP. The experiment in a line: Growth inhibition of human A549/CDDP cells after 48 hrs by MTT assay. The class given is functional, cell-based. A digest of the protocol:
as §2

The subject of experiment [37] is A549. The experiment in a line: Induction of apoptosis in human A549 cells assessed as necrotic cells at 2 nM after 48 hrs by Annexin V-FITC/propidium iodide staining based flow cytometry relative to control. It is filed as functional.
Experiment [38] is described as follows: Selectivity index, ratio of IC50 for human LO2 cells to IC50 for human A549 cells. The class given is functional. The method, boiled down: as §1

Where a name gives a salt, the structure may show the parent alone.

On to `COc1ccc(N(C)c2nc(C)nc3ccccc23)cc1` [VERUBULIN HYDROCHLORIDE], for which the inhibition in vivo at 2.5 mg/kg in experiment [1] is 68.6%.
With `C[Se]c1ccc(N(C)c2nc(C)nc3ccccc23)cc1F`, the “Ratio IC50” value in [2] is recorded as 9.5; in [23], 9.5; in experiment [35] it was 3.67; in experiment [38], 8. In addition, the Activity is given as 34.36% in experiment [3]; 36.98% in experiment [6]; 12.82% in experiment [7]; 1.52% in experiment [9]; 60.89% in experiment [10]; 85.06% in [11]. The Activity in experiment [12] was 63.84%; in [16], 79.71%; in experiment [17], 25.29%; in experiment [18], 10.96%; in [19], 1.97%; in experiment [25] it was 12.22%. The Activity in [26] was 60.27%; in [27] it was 27.52%; in experiment [29], 0.78%; in [30], 2.46%; in experiment [31], 16.6%; in experiment [37], 7.34%. The IC50 (as a rule, the concentration at which inhibition is half-maximal) turned out to be 4 nM in experiment [4]; 2 nM in experiment [5]; 6 nM in experiment [8]; 5 nM in experiment [13]; 9 nM in [14]; 9 nM in experiment [15]. In addition, the IC50 stood at 5 nM in [20]; 19 nM in experiment [21]; 16 nM in experiment [22]; 1270 nM in experiment [24]; 19 nM in experiment [28]; 7 nM in [32]. In addition, the IC50 in experiment [33] is 5 nM; in experiment [34] it was 7 nM; in experiment [36], 11 nM.
For `COc1ccc(N(C)c2nc(C)nc3ccccc23)cc1` [VERUBULIN], the “Ratio IC50” value was determined as 9 in experiment [2], 7.5 in experiment [23], 3 in experiment [35] and 6.5 in [38]. The IC50 is 5 nM in experiment [4]; 3 nM in experiment [5]; 4 nM in experiment [8]; 5 nM in experiment [13]; 8 nM in experiment [14]; 11 nM in [15]. The IC50 in [20] worked out at 11 nM; in experiment [21] it was 15 nM; in experiment [22] it was 13 nM; in [24], 2740 nM; in experiment [28], 18 nM; in experiment [32], 3 nM. The IC50 was 8 nM in experiment [33], 8 nM in experiment [34] and 9 nM in [36].
On to `Cc1nc(N(C)c2ccc([Se]C#N)cc2)c2ccccc2n1`, for which the inhibition in vivo at 2.5 mg/kg in [1] stood at 69.8%.
